ChEMBL document CHEMBL2396604, “Synthesis and structure activity relationship of tetrahydroisoquinoline-based potentiators of GluN2C and GluN2D containing N-methyl-D-aspartate receptors” (J Med Chem, 2013)
Calls of active or inactive are those of the source. The rule behind the calls is not given here.

What was measured:
Assay type in all cases: cell-based
BHK [1] = test: Activity at GluN1/GluN2C receptor in hamster BHK cells assessed as effect on NMDA-induced response after 24 hrs by Fluo-4 dye-based fluorescence assay; conditions: Mesocricetus auratus
BHK [2] = test: Activity at GluN1/GluN2C receptor in hamster BHK cells assessed as effect on NMDA-induced response up to 6 hrs by Fluo-4 dye-based fluorescence assay; conditions: Mesocricetus auratus
[3] = target: Glutamate receptor ionotropic, kainate 2 (Rattus norvegicus) (UniProt P42260); test: Activity at rat recombinant GluK2 receptor expressed in Xenopus oocytes assessed as effect on glutamate-induced response by two-electrode voltage clamp technique; conditions: Oocyte
In short: (§1)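 Oocytes injected with 1–5 ng cRNA, kept in Barth's solution at 15°C for 2–5 days. Clamped at -40 mV in 90 NaCl, 1.0 KCl, 0.5 BaCl₂, 0.005 EDTA, 10 HEPES (mM), pH 7.4, 23°C. Receptors activated by 100 µM glutamate with compound co-applied. GluK2 oocytes pretreated with 10 µM concanavalin A for 10 min. DMSO 0.05–0.5% final.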

[4] = target: Glutamate receptor 1 (Rattus norvegicus) (UniProt P19490); test: Activity at rat recombinant GluA1 receptor expressed in Xenopus oocytes assessed as effect on glutamate-induced response by two-electrode voltage clamp technique; conditions: Oocyte; in short: as §1
[5] = target: Ionotropic glutamate receptor NMDA 1/2D (Rattus norvegicus) (UniProt P35439+Q62645); test: Activity at rat recombinant GluN1/GluN2D receptor expressed in Xenopus oocytes assessed as potentiation of 0.3 uM glycine/0.1 uM glutamate-induced activation at 10 uM by two-electrode voltage clamp technique relative to control; conditions: Oocyte

Chain of Glutamate receptor 1 (Rattus norvegicus) (P19490 whole entry): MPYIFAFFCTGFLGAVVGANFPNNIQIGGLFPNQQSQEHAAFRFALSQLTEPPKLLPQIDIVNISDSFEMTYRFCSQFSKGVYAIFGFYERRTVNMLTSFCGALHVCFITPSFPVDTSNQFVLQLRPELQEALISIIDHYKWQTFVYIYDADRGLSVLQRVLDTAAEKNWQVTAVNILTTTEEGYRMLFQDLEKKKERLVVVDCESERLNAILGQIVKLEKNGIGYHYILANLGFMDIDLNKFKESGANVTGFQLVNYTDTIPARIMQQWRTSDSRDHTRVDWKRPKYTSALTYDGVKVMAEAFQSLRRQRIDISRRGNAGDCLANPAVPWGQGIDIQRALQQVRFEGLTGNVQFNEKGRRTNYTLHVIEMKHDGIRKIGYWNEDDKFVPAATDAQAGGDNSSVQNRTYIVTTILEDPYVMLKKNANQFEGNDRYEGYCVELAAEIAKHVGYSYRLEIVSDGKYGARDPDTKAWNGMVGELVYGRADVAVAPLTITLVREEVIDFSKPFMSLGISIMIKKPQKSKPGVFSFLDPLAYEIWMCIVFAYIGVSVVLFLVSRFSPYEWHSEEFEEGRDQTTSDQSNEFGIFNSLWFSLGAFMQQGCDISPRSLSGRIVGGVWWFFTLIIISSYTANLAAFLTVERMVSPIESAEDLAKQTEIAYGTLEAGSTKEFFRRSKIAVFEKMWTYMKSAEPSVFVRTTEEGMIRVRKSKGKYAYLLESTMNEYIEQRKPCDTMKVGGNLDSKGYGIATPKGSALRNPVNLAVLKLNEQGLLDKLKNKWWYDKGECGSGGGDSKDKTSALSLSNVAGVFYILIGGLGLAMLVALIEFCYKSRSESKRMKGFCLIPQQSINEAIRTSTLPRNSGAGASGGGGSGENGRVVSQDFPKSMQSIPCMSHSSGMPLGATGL
Chain of Glutamate receptor ionotropic, kainate 2 (Rattus norvegicus) (P42260 whole entry): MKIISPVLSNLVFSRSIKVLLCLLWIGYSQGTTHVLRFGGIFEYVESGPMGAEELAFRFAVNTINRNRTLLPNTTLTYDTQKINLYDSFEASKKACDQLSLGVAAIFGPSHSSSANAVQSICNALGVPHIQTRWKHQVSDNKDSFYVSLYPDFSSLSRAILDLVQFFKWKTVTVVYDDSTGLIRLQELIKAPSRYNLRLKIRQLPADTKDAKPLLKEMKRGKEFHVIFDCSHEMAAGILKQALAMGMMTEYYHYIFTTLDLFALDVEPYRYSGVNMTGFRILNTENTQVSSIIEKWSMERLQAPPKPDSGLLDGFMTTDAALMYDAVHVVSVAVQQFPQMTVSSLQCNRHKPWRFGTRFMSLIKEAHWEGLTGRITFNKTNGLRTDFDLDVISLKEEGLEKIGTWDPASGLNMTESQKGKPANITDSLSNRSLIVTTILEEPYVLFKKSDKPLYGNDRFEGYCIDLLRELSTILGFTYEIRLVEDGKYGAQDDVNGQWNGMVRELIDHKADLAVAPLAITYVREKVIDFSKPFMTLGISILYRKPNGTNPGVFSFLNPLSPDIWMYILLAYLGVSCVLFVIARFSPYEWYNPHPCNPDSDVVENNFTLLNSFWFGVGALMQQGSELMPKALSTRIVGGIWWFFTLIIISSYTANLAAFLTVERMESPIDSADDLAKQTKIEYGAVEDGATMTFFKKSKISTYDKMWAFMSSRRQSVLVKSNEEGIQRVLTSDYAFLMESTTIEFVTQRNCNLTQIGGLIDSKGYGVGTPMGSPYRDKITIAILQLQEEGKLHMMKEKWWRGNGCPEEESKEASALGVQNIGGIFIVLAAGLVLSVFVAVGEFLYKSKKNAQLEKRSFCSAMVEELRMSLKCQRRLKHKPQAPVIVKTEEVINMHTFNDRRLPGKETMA

Structure (SMILES): COc1ccc(OCC2c3cc(OC)c(OC)cc3CCN2C(=O)c2cccc(Cl)c2)cc1 (racemic)
- Activity (BHK [1]): inactive
- Activity (BHK [2]): Active
- Activity [3]: inactive
- Activity [4]: inactive
- Activity [5]: 353%
